Reference: ChEMBL document CHEMBL1137088, “Distamycin analogues with enhanced lipophilicity: synthesis and antimicrobial activity” (2004)
≈ marks a conversion by molar mass, not a printed value. Calls of active or inactive are those of the source. The rule behind the calls is not given here.

Assays:
Aspergillus nidulans [1] = assay: Antifungal activity against Aspergillus nidulans CABI 0160037 strain; assay type: functional
[2] = Antifungal activity against Candida albicans NCPF 3179 strain; na = not active; assay type: functional
Aspergillus niger [3] = assay: Antifungal activity against Aspergillus niger IMI17454 strain.; assay type: functional; conditions: Aspergillus niger; read-out: MIC
Staphylococcus aureus [4] = assay: Antibacterial activity against methicillin-resistant Staphylococcus aureus (MRSA) PHLS M1 strain.; assay type: functional
In short: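 Read-out is the minimum inhibitory concentration, reported in µM. Amoxycillin is tested alongside as the reference antibiotic.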

Escherichia coli = assay: Antibacterial activity against Escherichia coli NCTC 9001 strain.; assay type: functional, organism-based
[5] = test system: Mycolicibacterium fortuitum; assay: Antibacterial activity against Mycobacterium fortuitum NCTC 10394 strain.; assay type: functional
Klebsiella aerogenes [6] = assay: Antibacterial activity against Klebsiella aerogenes WRL CN 345 strain.; assay type: functional, WRL CN 375; conditions: Klebsiella aerogenes, WRL CN 375; read-out: MIC
Aspergillus nidulans [7] = assay: Antifungal activity against Aspergillus nidulans CABI 0160037 strain; na = not active; assay type: functional
Enterococcus faecalis [8] = assay: Antibacterial activity against Streptococcus faecalis NCTC 775 strain.; assay type: functional
Staphylococcus aureus [9] = assay: Antibacterial activity against Staphylococcus aureus NCTC 6571 strain.; assay type: functional
Aspergillus niger [10] = assay: Antifungal activity against Aspergillus niger IMI17454 strain; na = not active; assay type: functional
Candida albicans = assay: Antifungal activity against Candida albicans NCPF 3179 strain.; assay type: functional; conditions: Candida albicans; read-out: MIC
Proteus vulgaris = assay: Antibacterial activity against Proteus vulgaris NCTC 4175 strain.; assay type: functional
[11] = Antibacterial activity against Enterobacter cloacae NCTC 10005 strain; assay type: functional
Klebsiella aerogenes [12] = assay: Antibacterial activity against Klebsiella aerogenes WRL CN 345 strain; na = not active; assay type: functional, organism-based
Enterobacter cloacae = assay: Antibacterial activity against Enterobacter cloacae NCTC 10005 strain.; assay type: functional, organism-based
[13] = Antibacterial activity against Proteus vulgaris NCTC 4175 strain; na = not active; assay type: functional
Enterococcus faecalis [14] = assay: Antibacterial activity against Streptococcus faecalis NCTC 775 strain; na = not active; assay type: functional, organism-based
Staphylococcus aureus [15] = assay: Antibacterial activity against Staphylococcus aureus NCTC 6571 strain; na = not active; assay type: functional, organism-based
[16] = test system: Mycolicibacterium fortuitum; assay: Antibacterial activity against Mycobacterium fortuitum NCTC 10394 strain; na = not active; assay type: functional, organism-based
Staphylococcus aureus [17] = assay: Antibacterial activity against MRSA PHLS M1 strain; na = not active; assay type: functional, organism-based

| MIC [2] | Compound | MIC (Aspergillus nidulans [1]) | MIC (Aspergillus niger [3]) | MIC (Staphylococcus aureus [4]) | MIC (Escherichia coli) | MIC [5] [µM] | MIC (Klebsiella aerogenes [6]) [µM] | MIC (Enterococcus faecalis [8]) [µM] | MIC (Staphylococcus aureus [9]) [µM] | MIC (Aspergillus niger [10]) | MIC (Candida albicans) [µM] | MIC (Proteus vulgaris) [µM] | MIC [11] | MIC (Enterobacter cloacae) | MIC [13] | further results |
| --- | --- | --- | --- | --- | --- | --- | --- | --- | --- | --- | --- | --- | --- | --- | --- | --- |
| 35.4 µM (≈ 25 µg/mL) | CCC(C)n1ncn(-c2ccc(N3CCN(c4ccc(OC[C@H]5CO[C@](Cn6cncn6)(c6ccc(Cl)cc6Cl)O5)cc4)CC3)cc2)c1=O (stereo partly drawn) [ITRACONAZOLE] | 35.4 µM (≈ 25 µg/mL) | 17.7 µM (≈ 12.5 µg/mL) | – | – | – | – | – | – | – | – | – | – | – | – | – |
| – | CC(C)CCn1cc(NC(=O)c2cc(NC=O)cn2C)cc1C(=O)Nc1cc(C(=O)NCCCN(C)C)n(C)c1 | – | – | 150 µM (≈ 82.9 µg/mL) | inactive | 37.5 (≈ 20.7 µg/mL) | 37.5 (≈ 20.7 µg/mL) | 57.5 (≈ 31.8 µg/mL) | 150 (≈ 82.9 µg/mL) | 150 µM (≈ 82.9 µg/mL) | 150 (≈ 82.9 µg/mL) | 150 (≈ 82.9 µg/mL) | 150 µM (≈ 82.9 µg/mL) | – | – | MIC (Aspergillus nidulans [7]): inactive |
| – | CC1(C)S[C@@H]2[C@H](NC(=O)[C@H](N)c3ccc(O)cc3)C(=O)N2[C@H]1C(=O)O [AMOXICILLIN] | – | – | 16.1 µM (≈ 5.88 µg/mL) | – | 16.1 (≈ 5.88 µg/mL) | 8.1 (≈ 2.96 µg/mL) | 0.49 (≈ 0.179 µg/mL) | 0.49 (≈ 0.179 µg/mL) | – | – | 4 (≈ 1.46 µg/mL) | 4 µM (≈ 1.46 µg/mL) | – | – | – |
| – | CN(C)CCCNC(=O)c1cc(NC(=O)c2cc(NC(=O)c3cc(NC=O)cn3C)cn2C2CCCC2)cn1C | – | – | 75.3 µM (not active) (≈ 41.5 µg/mL) | inactive | 75.3 (≈ 41.5 µg/mL) | – | 75 (≈ 41.3 µg/mL) | 75 (≈ 41.3 µg/mL) | inactive | 75.3 (≈ 41.5 µg/mL) | – | – | inactive | inactive | MIC (Klebsiella aerogenes [12]): inactive |
| – | COc1cccc(C(=O)Nc2cc(C(=O)Nc3cc(C(=O)Nc4cc(C(=O)NCCCN5CCN(C)CC5)n(C)c4)n(CCC(C)C)c3)n(C)c2)c1 | 30.2 µM (≈ 21.6 µg/mL) | 121 µM (≈ 86.4 µg/mL) | 121 µM (≈ 86.4 µg/mL) | inactive | 121 (≈ 86.4 µg/mL) | 121 (≈ 86.4 µg/mL) | 60.4 (≈ 43.1 µg/mL) | 60 (≈ 42.8 µg/mL) | – | 121 (≈ 86.4 µg/mL) | 121 (≈ 86.4 µg/mL) | 121 µM (≈ 86.4 µg/mL) | – | – | – |
| – | CC(C)n1cc(NC(=O)c2cc(NC(=O)c3cc(NC=O)cn3C(C)C)cn2C(C)C)cc1C(=O)NCCCN(C)C | 72 µM (≈ 41.8 µg/mL) | 72 µM (≈ 41.8 µg/mL) | 144 µM (≈ 83.6 µg/mL) | inactive | 72 (≈ 41.8 µg/mL) | 36 (≈ 20.9 µg/mL) | 72 (≈ 41.8 µg/mL) | 144 (≈ 83.6 µg/mL) | – | 144 (≈ 83.6 µg/mL) | 144 (≈ 83.6 µg/mL) | 36 µM (≈ 20.9 µg/mL) | – | – | – |
| – | CN(C)CCCNC(=O)c1cc(NC(=O)c2cc(NC(=O)c3cc(NC=O)cn3C)cn2CC2CC2)cn1C | 153 µM (≈ 82.1 µg/mL) | – | 76.9 µM (≈ 41.3 µg/mL) | inactive | 38.4 (≈ 20.6 µg/mL) | 38.4 (≈ 20.6 µg/mL) | 76.9 (≈ 41.3 µg/mL) | 153 (≈ 82.1 µg/mL) | inactive | 76.9 (≈ 41.3 µg/mL) | – | 76.9 µM (≈ 41.3 µg/mL) | – | inactive | – |
| – | CN(C)CCCNC(=O)c1cc(NC(=O)c2cc(NC(=O)c3cc(NC(=O)/C=C/c4ccccc4)cn3C)cn2C)cn1C | 70.2 µM (≈ 42 µg/mL) | 140 µM (≈ 83.8 µg/mL) | 140 µM (≈ 83.8 µg/mL) | inactive | 140 (≈ 83.8 µg/mL) | 70.2 (≈ 42 µg/mL) | 8.8 (≈ 5.27 µg/mL) | 8.8 (≈ 5.27 µg/mL) | – | 35.1 (≈ 21 µg/mL) | 70 (≈ 41.9 µg/mL) | 70.2 µM (≈ 42 µg/mL) | – | – | – |
| inactive | CC(=O)Nc1cc(C(=O)Nc2cc(C(=O)Nc3cc(C(=O)NCCCN4CCN(C)CC4)n(C)c3)n(CCC(C)C)c2)n(C)c1 | 136 µM (≈ 84.6 µg/mL) | – | – | inactive | 136 (≈ 84.6 µg/mL) | 136 (≈ 84.6 µg/mL) | – | – | inactive | – | 136 (≈ 84.6 µg/mL) | – | inactive | – | MIC (Enterococcus faecalis [14]): inactive; MIC (Staphylococcus aureus [17]): inactive; MIC (Staphylococcus aureus [15]): inactive |
| inactive | CCn1cc(NC(=O)c2cc(NC(=O)c3cc(NC=O)cn3C)cn2C)nc1C(=O)NCCCN(C)C | 160 µM (≈ 81.9 µg/mL) | – | – | inactive | 160 (≈ 81.9 µg/mL) | 40 (≈ 20.5 µg/mL) | – | – | inactive | – | 160 (≈ 81.9 µg/mL) | – | inactive | – | MIC (Enterococcus faecalis [14]): inactive; MIC (Staphylococcus aureus [17]): inactive; MIC (Staphylococcus aureus [15]): inactive |

| Compound | MIC [2] | MIC (Aspergillus nidulans [1]) | MIC (Aspergillus niger [3]) | MIC (Staphylococcus aureus [4]) | MIC (Escherichia coli) | MIC [5] [µM] | MIC (Klebsiella aerogenes [6]) [µM] | MIC (Enterococcus faecalis [8]) [µM] | MIC (Staphylococcus aureus [9]) [µM] | MIC (Aspergillus niger [10]) | MIC (Candida albicans) [µM] | MIC (Proteus vulgaris) [µM] | MIC [11] | MIC (Enterobacter cloacae) | MIC [13] | further results |
| --- | --- | --- | --- | --- | --- | --- | --- | --- | --- | --- | --- | --- | --- | --- | --- | --- |
| Cc1oc(CNC(=O)c2cc(NC(=O)c3cc(NC=O)cn3C)cn2C)nc1C(=O)NCCCN(C)C | inactive | 160 µM (not active) (≈ 82 µg/mL) | 160 µM (not active) (≈ 82 µg/mL) | 160 µM (not active) (≈ 82 µg/mL) | inactive | – | – | – | – | – | – | – | 160 µM (not active) (≈ 82 µg/mL) | – | inactive | MIC (Enterococcus faecalis [14]): inactive; MIC (Klebsiella aerogenes [12]): inactive; MIC (Staphylococcus aureus [15]): inactive; MIC [16]: inactive |
| COc1cccc(C(=O)Nc2cc(C(=O)Nc3cc(C(=O)Nc4cc(C(=O)NCCCN(C)C)n(C)c4)n(CCC(C)C)c3)n(C)c2)c1 | inactive | – | – | 2 µM (≈ 1.32 µg/mL) | inactive | 32.4 (≈ 21.3 µg/mL) | – | 16.2 (≈ 10.7 µg/mL) | 16.2 (≈ 10.7 µg/mL) | inactive | – | – | – | inactive | inactive | MIC (Klebsiella aerogenes [12]): inactive |
